In the library only some 1.4% were active in any assay of this set; here they are far more common.
T cell modulator – modulates CD8 T cell binding to vesicles. 2C CD8+ T cell-vesicle binding, flow cytometry; stronger effect = lower value. response (vesicle binding), % at 7 µM. 0.068% of 330,000 active;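 active = response, share of CD8 T cells binding vesicles, and their 90th percentile fluorescence all below set limits, cut at about 80% in these data, passing the limit was not always enough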;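 also: values below 100% mean blocked vesicle binding to the CD8+ T cells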
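material = purified 2C TCR transgenic mouse naive CD8+ T cells | controls = Unloaded micro-vesicles (low), QL9 vesicles with 0.7% DMSO (high) | detection = cytometric PE anti-B7-1 and Alexa647 anti-CD8 signals after 1% paraformaldehyde fixation | incubation = binding step 1.5 h, 37 °C, antibody labelling 20 min, ice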
Casp6 inh – caspase-6 (human) enzyme inhibition. P55212. purified caspase-6, Z-VEID-R110 cleavage fluorescence. inhibition, % at 12.5 µM. 0.53% of 350,000 active. AID 686996;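 active = mean inhibition across replicates at least about 35%, with every replicate also reaching that limit, limit read from the data; inconclusive = only one of the two criteria met; inactive = neither criterion met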;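 also: 0% = median of neutral control wells and 100% = no fluorescence left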
Target sequence (P55212 24-179 limits assumed): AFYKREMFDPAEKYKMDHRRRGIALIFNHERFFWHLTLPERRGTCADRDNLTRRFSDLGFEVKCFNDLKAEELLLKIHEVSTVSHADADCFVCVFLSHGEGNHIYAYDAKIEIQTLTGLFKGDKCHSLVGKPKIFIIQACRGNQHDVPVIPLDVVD
Target sequence (P55212 194-293 limits assumed): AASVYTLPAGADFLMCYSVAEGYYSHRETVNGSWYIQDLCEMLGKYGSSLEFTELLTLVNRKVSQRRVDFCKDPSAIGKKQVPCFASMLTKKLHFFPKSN
Myeloid diff 2 – myeloid differentiation induction | ER-HoxA9 myeloid progenitors, lysozyme-GFP differentiation, flow cytometry | calls only at 10 µM | 1% of 360,000 active | AID 624256;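 active = normalized GFP-positive differentiation at or above the plate's own cutoff, the solvent-only control mean plus 3 SD; inconclusive = no clear call, values can overlap the other calls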;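 also: cells exposed to compound for four days before flow analysis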
Vif inh – inhibitors of HIV Vif | HEK293T cells, Vif self-association by quenched fluorescence, imaging, 24 h | inhibition, % at 7.49 µM | 0.35% of 340,000 active | AID 602346; in the data active = inhibition above about 50%, passing the limit was not always enough; inconclusive = no clear call, values can overlap the other calls; inactive = below about 31%
Active calls of the source: *.

Results for Clc1ccc(CSc2ccc(-c3cccnc3)nn2)cc1 ?
T cell modulator: 166; Casp6 inh: -1; Myeloid diff 2: active; Vif inh: -9

What do the screens show for `O=C(O)CN1C(=O)C=CC1=O`?
Casp6 inh: 36*; Myeloid diff 2: inactive; Vif inh: 9

Results for O=S(=O)(c1ccccc1)N1CC2(C1)[C@H](c1ccccc1)[C@H](CO)N2CC1CC1 ?
Casp6 inh: 2

Results for Cc1nnc2ccc(-c3cccc(NS(=O)(=O)c4ccccc4Cl)c3)nn12 ?
T cell modulator: 397; Casp6 inh: -3; Myeloid diff 2: inactive; Vif inh: 81*

How did Fc1ccc(OCc2nc(-c3ccncc3)n[nH]2)cc1 do in these assays?
T cell modulator: 215; Casp6 inh: -2; Myeloid diff 2: inactive; Vif inh: -1

What do the screens show for `C[C@@H]1CN([C@H](C)CO)C(=O)c2cc(NC(=O)c3ccncc3)ccc2O[C@@H](C)CCCCO[C@H]1CN(C)S(=O)(=O)c1cccs1`?
Casp6 inh: 0

Results for CC(=O)N1CN(C2CC(C)(C)NC(C)(C)C2)Cc2c1sc1c2CCCC1 ?
T cell modulator: 290; Casp6 inh: -3; Myeloid diff 2: inactive; Vif inh: -1

Results for NNc1cc([N+](=O)[O-])cc2c1C(=O)N(Cc1ccccc1)S2=O (configuration not stated) ?
T cell modulator: 360; Casp6 inh: 7; Myeloid diff 2: inactive; Vif inh: 2

What do the screens show for `CCCOc1ccc(/C=C/c2[nH]c(=O)[nH]c(=O)c2[N+](=O)[O-])cc1OCC`?
T cell modulator: 206; Casp6 inh: 0; Myeloid diff 2: inactive; Vif inh: 1

Results for CC(Cc1ccccc1)C(=O)N[C@@H](CO)Cc1ccccc1 (some centres not stated) ?
T cell modulator: 214; Myeloid diff 2: active; Vif inh: 0

How did Cc1ccccc1-n1c(=O)cc(N2CCN(Cc3ccccc3)CC2)[nH]c1=O do in these assays?
T cell modulator: 499; Casp6 inh: 0; Myeloid diff 2: inactive

What do the screens show for `CO[C@@H]1CN(C)C(=O)c2cc(NC(=O)C3CC3)ccc2OC[C@@H](C)N(Cc2ccccc2)C[C@@H]1C`?
Casp6 inh: -1

Results for COCCNC(=O)C[C@@H]1CC[C@H]2[C@@H](COC[C@@H](O)CN2S(=O)(=O)c2ccccc2C)O1 ?
Casp6 inh: -12

What do the screens show for `CCOC(=O)c1cc2occc2n1CC(=O)N1CCOCC1`?
T cell modulator: 294; Myeloid diff 2: inactive; Vif inh: 60*

How did O=C(Nc1ccc2nsnc2c1)N1CCCCCC1 do in these assays?
T cell modulator: 250; Myeloid diff 2: inactive; Vif inh: 10

Results for COc1cc(-c2cc(NC=O)c3ncc(-c4ccccc4)n3c2)cc(OC)c1OC ?
Casp6 inh: 4; Myeloid diff 2: inactive; Vif inh: -3

What do the screens show for `CCCn1c(N)c(N(CCOC)C(=O)c2ccc([N+](=O)[O-])cc2Cl)c(=O)[nH]c1=O`?
T cell modulator: 210; Casp6 inh: 2; Myeloid diff 2: inactive; Vif inh: 67*

How did COc1ccc(C(C(=O)NC(C)(C)C)N(CCC(C)C)C(=O)CCC(=O)Nc2cc(C)on2)cc1 (configuration not stated) do in these assays?
T cell modulator: 294; Casp6 inh: 3; Myeloid diff 2: active; Vif inh: 1

Results for CO[C@H]1CN(C)C(=O)c2cc(NC(=O)C3CCC3)ccc2OC[C@@H](C)N(Cc2nccs2)C[C@H]1C ?
Casp6 inh: -1

How did COc1ccc(-c2nn(-c3ccccc3)cc2/C=C2/SC(=S)N(CCC(=O)O)C2=O)cc1 do in these assays?
T cell modulator: 63; Casp6 inh: 47*; Myeloid diff 2: inactive; Vif inh: -6

How did CC(C)(C)OC(=O)NCCCC[C@H](NC(=O)[C@H](Cc1c[nH]c2ccccc12)NC(=O)OCc1ccccc1)C(=O)O do in these assays?
T cell modulator: 135; Casp6 inh: 39*; Myeloid diff 2: inactive; Vif inh: 4

What do the screens show for `CCc1nnc(NC(=O)CCc2ccccc2OC)s1`?
T cell modulator: inactive; Casp6 inh: 3; Myeloid diff 2: active; Vif inh: -2

How did C[C@@H]1CCCCO[C@@H](CN(C)C(=O)Nc2ccc3c(c2)OCO3)[C@@H](C)CN([C@@H](C)CO)C(=O)c2cc(NC(=O)NC3CCCCC3)ccc2O1 do in these assays?
Casp6 inh: 1

How did Cc1ccc2nc3c(cc(S(=O)(=O)c4ccccc4)c(=N)n3Cc3ccco3)c(=O)n2c1 do in these assays?
T cell modulator: 254; Casp6 inh: 11; Myeloid diff 2: inactive; Vif inh: 1

How did CCCC/C(C)=N/NC(=O)CN(c1ccc(Br)cc1)S(=O)(=O)c1ccccc1 do in these assays?
T cell modulator: 770; Myeloid diff 2: inactive; Vif inh: -5

Results for COc1ccc(-c2csc(-c3cccnc3)n2)cc1C ?
T cell modulator: 318; Casp6 inh: 5; Myeloid diff 2: inactive; Vif inh: 115*

How did CCOc1cccc(C(=O)Nc2ccc(NC(=O)c3cc4ccccc4o3)c(OC)c2)c1 do in these assays?
T cell modulator: 215; Casp6 inh: -4; Myeloid diff 2: inactive; Vif inh: 71*

Results for CC(C)c1nc(SCC(=O)N2CCN(c3ccccc3)CC2)c2c(=O)n(C)c(=O)n(C)c2n1 ?
Casp6 inh: 2; Myeloid diff 2: inconclusive; Vif inh: -3

Results for O=C1C2C(C(=O)N1/N=C/c1cc([N+](=O)[O-])ccc1O)C1C=CC2C12CC2 (configuration not stated) ?
T cell modulator: 373; Casp6 inh: 5; Myeloid diff 2: inactive; Vif inh: 4

How did CCC(=O)N1CCC2(CC1)CN(Cc1ccc(Cl)cc1)[C@H](CO)c1[nH]c3cc(OC)ccc3c12 do in these assays?
Casp6 inh: 3

What do the screens show for `CN(C)CCCN(C(=O)c1ccc(Br)s1)c1nc2cc3c(cc2s1)OCCO3`?
T cell modulator: 186; Casp6 inh: -9; Myeloid diff 2: inactive; Vif inh: 1

Results for CCC(C)NC(=O)C1CCC(=O)N(c2ccc3c(c2)OCO3)C1c1ccc(OC)cc1 (configuration not stated) ?
T cell modulator: 406; Casp6 inh: 3; Myeloid diff 2: inactive; Vif inh: 5

Results for Cc1ccc2c(c1)C(=O)N1[C@H]3c4cc(Cl)ccc4OC[C@@H]3[C@H](c3ccccc3)[C@]1(C)C(=O)N2 ?
T cell modulator: 191; Casp6 inh: -1; Myeloid diff 2: inactive; Vif inh: -7

What do the screens show for `CCc1ccc(/C=C/C(=O)C2C(=O)c3ccccc3C2=O)cc1`?
T cell modulator: 308; Myeloid diff 2: active; Vif inh: -1

What do the screens show for `C=CCN1C(=O)/C(=C/c2ccc(-c3ccc(F)cc3)o2)SC1=S`?
T cell modulator: 372; Casp6 inh: -2; Myeloid diff 2: inactive; Vif inh: 82*

How did CC=Cc1ccc2n(c1=O)C[C@H]1[C@H](CO)[C@@H](C(=O)NC3CCC3)[C@@H]2N1Cc1ccncc1 (mixture of isomers) do in these assays?
Casp6 inh: -2

What do the screens show for `C=CCN=c1scc(-c2ccccc2)n1/N=C/c1ccccn1`?
T cell modulator: 213; Casp6 inh: 0; Myeloid diff 2: active; Vif inh: -5
